KCNQ1 block: human KCNQ1 channel inhibition; CHO-K1 KCNQ1, FluxOR thallium flux fluorescence; stronger effect = higher value; B-score at 10 µM; hit rate 1.3% among 310,000;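 active = compounds whose thallium flux B-score, printed positive for inhibition, exceeds three library SD while starting fluorescence stays within three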;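 also: channel opened by potassium depolarization with thallium stimulus after 20 min compound exposure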
hERG rescue: hERG (human) protection from proarrhythmic block. Q12809. CHO-hERG, FluxOR thallium flux, dofetilide IC70 present. activation (rescue from dofetilide block), less the hit threshold, % at 10 µM. hit rate 0.51% among 310,000. AID 1511;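 active = activation above the mean of controls blocked by dofetilide plus 5 SD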;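 also: thallium influx through hERG after potassium depolarization seen as dye fluorescence rise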
KCNK9 inh: human KCNK9 channel inhibition; HEK293 KCNK9, FluxOR thallium flux fluorescence; stronger effect = lower value; B-score at 10 µM; hit rate 1.2% among 310,000; AID 488922;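 active = ratio B-score over 3 SD below the library mean, with starting fluorescence within 5 SD of its mean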;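 also: negative B-score means less thallium flux so channel inhibition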
Target sequence (Q9NPC2 whole entry, looked up): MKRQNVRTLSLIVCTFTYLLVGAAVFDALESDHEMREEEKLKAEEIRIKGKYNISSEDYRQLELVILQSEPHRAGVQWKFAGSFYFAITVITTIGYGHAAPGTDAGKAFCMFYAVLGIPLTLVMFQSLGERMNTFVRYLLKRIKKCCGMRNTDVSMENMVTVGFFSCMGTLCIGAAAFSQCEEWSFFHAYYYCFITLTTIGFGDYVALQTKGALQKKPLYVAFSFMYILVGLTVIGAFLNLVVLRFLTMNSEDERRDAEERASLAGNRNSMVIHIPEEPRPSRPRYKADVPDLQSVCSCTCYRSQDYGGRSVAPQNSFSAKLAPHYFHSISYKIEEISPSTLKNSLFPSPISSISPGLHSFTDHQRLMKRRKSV
KCNQ1 pot: potentiators or activators of human KCNQ1 potassium channel; P51787; CHO-K1 KCNQ1, thallium flux FluxOR fluorescence; stronger effect = higher value; B-score at 10 µM; hit rate 0.35% among 310,000; AID 2648;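 active = fluorescence ratio B-score, a plate-corrected score, at least three library SD, with initial intensity B-score within 5 SD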
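Material: CHO-K1 cells stably expressing KCNQ1. Medium: assay buffer for compound exposure, DMSO matched across wells. Reagent: K+/Tl+ depolarizing stimulus. Compound dosing: single-concentration screen. Times: 37 °C overnight plating, 90-min dark dye load, 20-min compound pretreatment. Technique: FluxOR Tl+ flux fluorescence.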
KCNK3 block: human KCNK3 channel inhibition, primary screen. O14649. CHO-KCNK3 thallium flux, FluxOR fluorescence; stronger effect = lower value. B-score at 10 µM. hit rate 0.84% among 340,000;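 active = B-score under library mean minus 4 SD, starting fluorescence ratio at most library mean plus 5 SD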;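 also: more negative B-score means stronger inhibition of thallium flux through KCNK3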
Target sequence (O14649 whole entry, looked up): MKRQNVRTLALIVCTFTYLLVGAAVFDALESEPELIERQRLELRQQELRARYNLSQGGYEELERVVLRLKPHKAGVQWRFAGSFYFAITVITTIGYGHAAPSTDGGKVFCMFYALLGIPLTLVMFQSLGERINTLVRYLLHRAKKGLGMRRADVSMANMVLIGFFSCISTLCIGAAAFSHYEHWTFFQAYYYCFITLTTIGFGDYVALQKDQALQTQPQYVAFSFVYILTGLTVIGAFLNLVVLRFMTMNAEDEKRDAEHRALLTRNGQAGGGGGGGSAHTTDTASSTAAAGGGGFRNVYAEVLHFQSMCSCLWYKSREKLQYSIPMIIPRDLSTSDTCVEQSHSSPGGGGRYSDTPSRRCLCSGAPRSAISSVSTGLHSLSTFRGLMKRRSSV
KCC2 mod: modulators of human KCC2 chloride dependent transport | KCC2 cells, thallium flux FluoZin-2 fluorescence | hit rate 2.2% among 190,000 | AID 1456 | B-score of Tl+ flux slope (higher = more flux/activation; lower = inhibition) at 10 µM | Q9H2X9;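 active = thallium flux slope and its plate-corrected score both differing from the plate sample mean at a set confidence after two filtering rounds, in either direction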;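 also: slope of fluorescence scaled to starting intensity during 10 to 20 s after thallium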
KCNQ1 block val: reconfirmed blocker of the human KCNQ1 potassium channel. shares compounds with KCNQ1 block. KCNQ1 cell line, FluxOR thallium flux fluorescence. inhibition, % at 10 µM. hit rate 93% among 1,600. AID 588353;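 active = primary screen active, with duplicate mean exceeding buffer control mean plus 3 SD of buffer wells, cut at about 28% in these data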;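 also: 0% = buffer control ratio and 100% = XE991 inhibitor control ratio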
CHO Tl flux: KCNQ1 inhibitor counter-screen hit in parental CHO cells | shares compounds with KCNQ1 block | parental CHO-K1, FluxOR thallium flux fluorescence ratio; stronger effect = lower value; zero means no signal rise above baseline | fluorescence ratio (Tl flux) at 10 µM | hit rate 21% among 1,600 | AID 588366;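 active = mean of duplicate thallium-flux fluorescence ratios in parental host cells more than 5 SD below the buffer control mean, cut at about 0.38 in these data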;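 also: ratio is peak minus minimum fluorescence divided by baseline fluorescence; actives read low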
KCNQ1 ephys val: human KCNQ1 inhibition validated by electrophysiology. shares compounds with KCNQ1 block. KCNQ1-CHO cells, automated patch clamp current. calls only at 10 µM. hit rate 20% among 490;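 active = KCNQ1 current drop exceeding 3 SD of negative control wells, seen in both duplicate runs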;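 also: steady state current during a 2 s step from -80 to +40 mV; negative values mean current inhibition and positive values mean potentiation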
KCNQ2 spec: selectivity of KCNQ1 inhibitors: inhibition of rat KCNQ2 channel. shares compounds with KCNQ1 block. KCNQ2 cells, FluxOR thallium flux fluorescence. inhibition, % at 10 µM. hit rate 71% among 1,600. AID 651746;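 active = mean percent inhibition of the KCNQ2 thallium signal more than 5 SD above the buffer-only control wells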;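 also: KCNQ2 expressed in CHO cells; 0% = buffer control wells and 100% = XE-991 inhibitor control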
KCNQ1 KCNE1 spec: selectivity of KCNQ1 inhibitors: inhibition of human KCNQ1/KCNE1 channel; shares compounds with KCNQ1 block; KCNQ1/KCNE1 cells, FluxOR thallium flux fluorescence; inhibition, % at 10 µM; hit rate 77% among 1,600;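 active = mean percent inhibition of duplicate wells above the buffer-only control mean plus 3 SD of those controls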;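 also: 0% = buffer only wells and 100% = XE-991 inhibitor control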
* = called active by the depositor; i = inactive; · = no result shown; + = active, no number. This is a sample that favours compounds with a hit; in the whole collection about 4.1% have one here.

SMILES	KCNQ1 block	hERG rescue	KCNK9 inh	KCNQ1 pot	KCNK3 block	KCC2 mod	KCNQ1 block val	CHO Tl flux	KCNQ1 ephys val	KCNQ2 spec	KCNQ1 KCNE1 spec
CC(=O)NNC(=O)c1[nH]c2ccc(Cl)cc2c1-c1ccccc1	i	-0.8	i	i	i	1.46	·	·	·	·	·
COc1cccc2cc(CC(=O)c3ccc(C)c(C)c3)c(=O)oc12	i	-0.7	i	i	i	·	·	·	·	·	·
CC(/C=N/n1c(-c2cc(C)[nH]n2)n[nH]c1=S)=C\c1ccco1	i	-7.1	i	i	i	-0.683	·	·	·	·	·
Cn1c(N)c(C(=O)CSc2nc(C3CC3)n(-c3ccccc3)n2)c(=O)[nH]c1=O	·	·	·	·	i	·	·	·	·	·	·
CC1CCCN(S(=O)(=O)c2ccc([N+](=O)[O-])cc2)C1 (stereo not given)	i	-3.6	i	i	i	·	·	·	·	·	·
CCOc1ncccc1C(=O)Nc1cc(S(=O)(=O)N2CCOCC2)ccc1OCC(F)(F)F	·	·	·	·	i	·	·	·	·	·	·
Cc1cc(C)cc(NC(=O)CSc2nc3ccccc3nc2N2CCCCC2)c1	6*	-9.4	i	i	i	·	68.5*	0.463	·	92.0%*	86.0%*
COc1ccc(-c2ccc3c(c2)C2CC3CCN2)cc1 (stereo not given)	·	·	·	·	i	·	·	·	·	·	·
COC(=O)C1CN(C(=O)C(C)Oc2ccc(C)c(C)c2)c2ccccc2O1 (stereo not given)	i	-3.5	i	i	i	·	·	·	·	·	·
COc1ccc(-n2cc(-c3ccccc3)nc2SC)cc1	6*	-15.3	i	i	i	-0.604	94.0*	0.422	i	86.0%*	130.0%*
CN(C)C(C(=O)NC1CCCCC1)c1ccc(Cl)cc1 (stereo not given)	i	-1.4	i	i	i	0.113	·	·	·	·	·
Cc1cc(NCC2CCCCC2)nc2ccccc12	7*	-9.6	i	i	i	·	68.0*	0.504	·	i	66.5%*
CN(C1CCCCC1)S(=O)(=O)c1ccc(NC(=O)c2ccc(Br)o2)cc1	7*	-8.8	-7.97*	i	i	-0.684	131.5*	0.415	i	115.3%*	193.0%*
N#Cc1c(Cl)nsc1NC(=O)c1ccccc1	6*	-29.1	i	i	i	-3.77	0.0	0.529	·	i	i
c1ccc(-c2cn3nc(-c4ccccc4)c(-c4ccccc4)nc3n2)cc1	6*	-20.8	i	i	i	·	+	0.169*	·	i	i
O=C(NC1CCCC1)C(c1ccccn1)N(Cc1ccccc1F)C(=O)c1csnn1 (stereo not given)	i	-3.4	i	i	i	·	·	·	·	·	·
CCc1ccc(CNC(=O)c2cc3c(C)nc4ccccc4c3o2)cc1	8*	-20.0	i	i	i	-0.0479	140.5*	0.245*	·	113.3%*	+
CCn1c(C)nc2cc(C(=O)OC(C(F)(F)C(F)F)C(F)(F)C(F)F)ccc21	9*	-22.2	i	i	i	0.0187	131.0*	0.4	i	88.7%*	115.5%*
O=C(NCc1ccc(OC(F)(F)F)cc1)C1CCC(=O)N(C2CC2)C1 (stereo not given)	i	-7.0	i	i	i	·	·	·	·	·	·
Cc1c(C(=O)Nc2ccccc2)csc1-c1ccccc1	i	-7.5	i	i	i	0.775	·	·	·	·	·
CN(C)S(=O)(=O)c1ccc(Cl)c(NC(=O)COC(=O)c2cc(-c3ccccc3)nc3ccccc23)c1	6*	-10.2	i	i	i	-0.0823	60.5*	0.488	·	74.3%*	74.5%*
COc1ccc(-c2sc(Nc3ccccc3)n[n+]2-c2ccc(F)cc2)c(C)c1C	16*	-37.1	i	i	i	·	128.0*	0.393	+	99.0%*	134.5%*
Cc1ccccc1OCC(=O)Nc1ccccc1-c1ccccc1	6*	-9.1	i	i	i	·	128.0*	0.393	i	113.7%*	177.5%*
O=C1CCCCC1C(Nc1ccc(Br)cc1)c1ccccc1 (stereo not given)	8*	-3.0	-6.58*	i	i	-1.37	126.5*	0.439	+	89.0%*	171.5%*
O=c1oc2ccccc2c(Nc2ccc(Cl)cc2)c1[N+](=O)[O-]	i	-4.7	i	i	i	-2.32	·	·	·	·	·
SMILES	KCNQ1 block	hERG rescue	KCNK9 inh	KCNQ1 pot	KCNK3 block	KCC2 mod	KCNQ1 block val	CHO Tl flux	KCNQ1 ephys val	KCNQ2 spec	KCNQ1 KCNE1 spec
CCOc1ccc(NC(=O)Nc2ccc3nsnc3c2)cc1	12*	-10.6	i	i	i	-0.569	27.0*	0.554	·	i	i
COc1ccc(OCC2CCCN(Cc3nc(CC4CC4)no3)C2)cc1 (stereo not given)	i	-4.4	i	i	i	0.299	·	·	·	·	·
COc1ccc(NC(=O)Nc2ccc(F)c(Cl)c2)cc1	9*	-13.5	i	i	i	0.565	70.0*	0.518	·	76.7%*	i
COc1cccc(NC(=S)N(CCCN2CCC(C)CC2)Cc2cccs2)c1	i	-8.6	i	i	i	-0.369	·	·	·	·	·
CC(C)(Cc1ccc(O)cc1)NC(=O)SCc1ccccc1	7*	-10.3	i	i	i	·	50.0*	0.504	·	i	78.5%*
CCOC(=O)c1c(NC(=O)c2ccccc2C)sc2c1CC(C)(C)OC2	7*	-9.8	i	i	i	-3.71	86.0*	0.442	·	91.7%*	150.5%*
Cc1nc2ccccc2c(C)c1CC(=O)N(C)CC(=O)Nc1cccc(F)c1	i	-17.5	i	i	i	·	·	·	·	·	·
COCCN(CC(=O)Nc1cccc(C)c1C)C(=O)c1cc2c(s1)CCC2	·	·	·	·	i	·	·	·	·	·	·
CC1(C)CC(=O)C2=C(C1)N1C(=C(C#N)C2c2ccc(Cl)cc2)N=C(N)c2ccccc21 (stereo not given)	8*	-11.4	i	i	i	-0.685	74.5*	0.412	·	77.0%*	70.5%*
O=C1C(CCCNC(=S)NCc2ccccc2)NC(=S)N1Cc1ccccc1 (stereo not given)	6*	-8.6	i	i	i	-2.34	77.5*	0.303*	·	i	115.0%*
COc1ccc(S(=O)(=O)N2CCN(c3c(C)cccc3C)CC2)cc1OC	8*	-11.2	i	i	i	-0.048	99.0*	0.363*	·	110.0%*	92.5%*

Screens deposited in PubChem BioAssay by several laboratories.
